The record followed here is ChEMBL document CHEMBL3244385, “Antitumor anthracycline antibiotics. Structure-activity and structure-cardiotoxicity relationships of rubidazone analogues” (J Med Chem, 1978).

The subject of one data set is Calf thymus DNA. As to the kind of experiment: Binding affinity to calf thymus DNA assessed as change in melting temperature at 5 uM by spectrophotometer analysis. The data set is classed as nucleic-acid assay. The following applies: Bos taurus. The method, boiled down: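 Drug dissolved in Me2SO, diluted with buffer, then mixed with calf thymus DNA. Final mix: 0.01 M phosphate pH 7, 5×10^-5 M DNA, 5×10^-6 M drug, 10^-5 M EDTA, 5% Me2SO. Absorbance at 259 nm recorded every 30 s while heating at 18 °C/h. Tm is the midpoint of the corrected curve; the shift is taken against DNA alone.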

Data set [1] in a line: Half life in 0.01 M phosphate buffer at 10 uM at pH 7.4 at 50 degC. The data set is classed as physicochemical. An outline of the steps:
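Drug at 1×10^-5 M in 0.01 M phosphate, pH 7.4, 50 °C, no DNA. Absorbance followed continuously for 3 h at a drug-specific wavelength (345 or 259 nm). Buffer baseline subtracted. Data fit to A = ΣA0 + c·e^(-kt), with ΣA0 the absorbance of daunorubicin plus the […], and t1/2 derived from the fit.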

Data set [2] has as its system L1210. As to the kind of experiment: Inhibition of DNA synthesis in mouse L1210 cells. The data set is classed as functional. The following applies: read-out: ED50 (the source's name).
The subject of data set [3] is L1210. As to the kind of experiment: Inhibition of RNA synthesis in mouse L1210 cells. The following applies: read-out: ED50 (the source's name). The data set is classed as functional.
A short description of data set [4]: Partition coefficient, log P of the compound. The data set is classed as physicochemical. The following applies: octanol/water.
Data set [5] can be described thus: Dissociation constant, pKa of Ar-COOH group of the compound. The data set is classed as physicochemical.
Data set [6] relates to P388. As to the kind of experiment: In vivo antitumor activity against mouse P388 cells allografted in BDF/CDF mouse assessed as host survival time at 16 mg/kg, ip administered on days 1 to 9 relative to control. The data set is classed as functional. The following applies: route intraperitoneal. An outline of the steps: (§1)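 P-388 lymphocytic leukemia, 10⁶ cells injected ip into BDF or CDF mice on day 0; drug given ip daily on days 1-9 at the stated dose. Read-out T/C: average survival time of treated mice as percent of untreated controls. Assays run by NCI Drug Research and Development Program.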

The test system of data set [7] is P388. As to the kind of experiment: In vivo antitumor activity against mouse P388 cells allografted in BDF/CDF mouse assessed as host survival time at 8 mg/kg, ip administered on days 1 to 9 relative to control. The data set is classed as functional. The following applies: route intraperitoneal. The method, boiled down:
as §1

In data set [8] the test system is P388. As to the kind of experiment: In vivo antitumor activity against mouse P388 cells allografted in BDF/CDF mouse assessed as host survival time at 4 mg/kg, ip administered on days 1 to 9 relative to control. The data set is classed as functional. The following applies: route intraperitoneal. An outline of the steps: as §1
Data set [9] concerns P388. The experiment in a line: In vivo antitumor activity against mouse P388 cells allografted in BDF/CDF mouse assessed as host survival time at 2 mg/kg, ip administered on days 1 to 9 relative to control. The data set is classed as functional. The following applies: route intraperitoneal. The method, boiled down:
as §1

Data set [10] concerns P388. As to the kind of experiment: In vivo antitumor activity against mouse P388 cells allografted in BDF/CDF mouse assessed as host survival time at 1 mg/kg, ip administered on days 1 to 9 relative to control. The data set is classed as functional. The following applies: route intraperitoneal. The method, boiled down:
as §1

For data set [11], the system named is P388. The experiment in a line: In vivo antitumor activity against mouse P388 cells allografted in BDF/CDF mouse assessed as host survival time at 0.5 mg/kg, ip administered on days 1 to 9 relative to control. The data set is classed as functional. The following applies: route intraperitoneal. The method, boiled down: as §1
Data set [12] deals with P388. The experiment in a line: In vivo antitumor activity against mouse P388 cells allografted in BDF/CDF mouse assessed as host survival time at 0.25 mg/kg, ip administered on days 1 to 9 relative to control. The following applies: route intraperitoneal. The data set is classed as functional. An outline of the steps: as §1
Data set [13] has as its system P388. As to the kind of experiment: In vivo antitumor activity against mouse P388 cells allografted in BDF/CDF mouse assessed as host survival time at 0.125 mg/kg, ip administered on days 1 to 9 relative to control. The data set is classed as functional. The following applies: route intraperitoneal. An outline of the steps: as §1
Data set [14] is filed under the species Rattus norvegicus. As to the kind of experiment: Cardiotoxicity in rat ECG model. The following applies: in vivo.
Data set [15] is filed under the species Rattus norvegicus. The experiment in a line: Cardiotoxicity in rat ECG model relative to adriamycin. The following applies: in vivo.
A short description of data set [16]: Drug metabolism in 0.01 M phosphate buffer assessed as hydrolysis rate after 3 hrs at 50 degC.

Take `COc1cccc2c1C(=O)c1c(O)c3c(c(O)c1C2=O)C[C@@](O)(/C(C)=N/NC(=O)c1ccc(Cl)cc1)C[C@@H]3O[C@H]1C[C@H](N)[C@H](O)[C@H](C)O1.Cl`: the thermal shift (ΔTm) in the data set with Calf thymus DNA was found to be 11.4 °C. This compound registered a half-life at 10 µM in data set [1] of 0.617 h. Besides, the EC50 with L1210 [2] turned out to be 1.9 µM; in the data set on L1210 [3], 1 µM. Further, in data set [4], the logP was 1.75. Also, the pKa in data set [5] worked out at 4.03. In addition, the T/C with P388 [6] is listed as 63%; in the data set on P388 [7], 109%; with P388 [8] it was 211%; in the data set on P388 [9], 163%; with P388 [10] it was 145%; in the data set with P388 [11], 139%. Besides, the T/C was 145% in the data set on P388 [12] and 110% with P388 [13]. In the data set filed under Rattus norvegicus [14], this compound yielded an MCCD of 48 mg/kg. In addition, the Ratio in the data set filed under Rattus norvegicus [15] turned out to be 3.5. In data set [16], the Drug metabolism entry is listed as “metabolite_detected”.
Take `COc1cccc2c1C(=O)c1c(O)c3c(c(O)c1C2=O)C[C@@](O)(/C(C)=N/NC(=O)c1ccc(N(C)C)cc1)C[C@@H]3O[C@H]1C[C@H](N)[C@H](O)[C@H](C)O1.Cl`: the ΔTm with Calf thymus DNA came to 10.7 °C. The same compound came in with a half-life at 10 µM in data set [1] of 9.23 h. Moreover, the EC50 with L1210 [2] is 2.6 µM; in the data set on L1210 [3] it was 2.5 µM. Further, in [4], the logP is 1.22. This compound registered a pKa in data set [5] of 4.97. The T/C came to 89% in the data set on P388 [6]; 136% with P388 [7]; 172% in the data set with P388 [8]; 181% in the data set on P388 [9]; 154% with P388 [10]; 154% with P388 [11]. In addition, the T/C with P388 [12] is given as 111%; in the data set with P388 [13], 94%. For the same compound, in the data set filed under Rattus norvegicus [14], the MCCD was 12 mg/kg. Besides, the Ratio in the data set filed under Rattus norvegicus [15] was 0.8.
As for `COc1cccc2c1C(=O)c1c(O)c3c(c(O)c1C2=O)C[C@@](O)(/C(C)=N/NC(=O)c1ccccc1)C[C@@H]3O[C@H]1C[C@H](N)[C@H](O)[C@H](C)O1.Cl` [ZORUBICIN HYDROCHLORIDE], the ΔTm in the data set with Calf thymus DNA worked out at 11.7 °C. This compound had a half-life at 10 µM in data set [1] of 5.4 h. Moreover, the values for the EC50 in the data set with L1210 [2] and in the data set with L1210 [3] were 2.2 µM and 1.2 µM, respectively. The compound further displayed a logP in data set [4] of 1.04. In [5], this compound showed a pKa of 4.19. For the same compound, the T/C was determined as 112% in the data set on P388 [6]; 164% in the data set with P388 [7]; 192% with P388 [8]; 170% with P388 [9]; 152% with P388 [10]; 140% with P388 [11]. The T/C in the data set on P388 [12] is recorded as 133%. For the same compound, the MCCD in the data set listed under Rattus norvegicus [14] was 24 mg/kg. Besides, the Ratio in the data set filed under Rattus norvegicus [15] is 1.8.

What is called ΔTm is the change in melting temperature against a reference sample. The half-life is how long it takes for the measured level to halve. The low end stands for rapid decline, the high end for slow decline. Broadly, the logP is a log measure of how a compound divides between an organic and an aqueous phase. In general, pKa refers to the negative logarithm of the acid dissociation constant. Read a high pKa as a weaker acid or stronger base. A word on the T/C: it is the result in the treated group divided by that in the control group, in per cent.
